Here are results for 3 compounds from ChEMBL document CHEMBL5357069, “Development of a GC-376 Based Peptidomimetic PROTAC as a Degrader of 3-Chymotrypsin-like Protease of SARS-CoV-2” (ACS Med Chem Lett, 2024).

The source made the active and inactive calls. No cut-off for these calls is given here. A value given as a limit tells only on which side of the number the result lay.

For data set [1], the target named is Replicase polyprotein 1ab (Severe acute respiratory syndrome coronavirus 2, UniProt P0DTD1). The data set can be described thus: Inhibition of N-terminal 6xHis-tagged SARS-CoV-2 3CLPro expressed in Escherichia coli BL21(DE3) using Hi-lyte Fluor-488-ESATLQSGLRKAK-(QXL-520)-NH2 as substrate preincubated for 10 mins followed by substrate addition measured for 30 mins by fluorometric assay.

The target in data set [2] is Replicase polyprotein 1ab (Severe acute respiratory syndrome coronavirus 2) (UniProt P0DTD1). The data set is described as follows: Binding affinity to SARS-CoV-2 3CLPro assessed as covalent complex formation by MALDI TOF mass spectrometry.
The target is the same in data set [3]. The data set is described as follows: Inhibition of N-terminal 6xHis-tagged SARS-CoV-2 3CLPro expressed in Escherichia coli BL21(DE3) using Hi-lyte Fluor-488-ESATLQSGLRKAK-(QXL-520)-NH2 as substrate at 10 uM preincubated for 10 mins followed by substrate addition measured for 30 mins by fluorometric assay relative to control. The settings on record: time 40.0 min.

For data set [4] the target is unchanged. The data set is described as follows: Inhibition of N-terminal 6xHis-tagged SARS-CoV-2 3CLPro expressed in Escherichia coli BL21(DE3) using Hi-lyte Fluor-488-ESATLQSGLRKAK-(QXL-520)-NH2 as substrate at 100 uM preincubated for 10 mins followed by substrate addition measured for 30 mins by fluorometric assay relative to control. The note with it: time 40.0 min.

Data set [5] shares this target. The data set is described as follows: Reversible binding affinity to SARS-CoV-2 3CLPro using fluorogenic substrate assessed as covalent complex formation preincubated for 30 mins followed by substrate addition by MALDI TOF mass spectrometry. In short, it runs like this:
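Reversibility by dilution: enzyme incubated 30 min with or without large compound excess, then diluted 100-fold into buffer with fluorogenic substrate; initial velocities from progress curves compared against compound-free enzyme.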

For data set [6], the target named is T1, Protein cereblon/Replicase polyprotein 1ab (Severe acute respiratory syndrome coronavirus 2) (UniProt Q96SW2+P0DTD1). The data set can be described thus: PROTAC activity at CRBN/C-terminal HA epitope-tagged SARS-CoV-2 3CLPro transfected in human HeLa cells assessed as degradation of 3CLPro at 80 uM incubated upto 48 hrs by immunoblot analysis. It counts as cell-based. In short, it runs like this:
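Time course in HeLa cells stably expressing C-terminally HA-tagged 3CLPro (lentiviral transduction, puromycin selection), treated at 80 μM; whole-cell extracts immunoblotted, 3CLPro band normalized to actin.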
A general note: Immunoblotting shows a protein as a band on a membrane.

Data set [7] concerns the target T1, Protein cereblon/Replicase polyprotein 1ab (Severe acute respiratory syndrome coronavirus 2). The data set can be described thus: PROTAC activity at CRBN/C-terminal HA epitope-tagged SARS-CoV-2 3CLPro transfected in human HeLa cells assessed as degradation of 3CLPro upto 80 uM by immunoblot analysis. It counts as cell-based. Put shortly:
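HeLa cells stably expressing C-terminally HA-tagged 3CLPro (lentiviral, puromycin-selected) treated 24 h at a range of concentrations; lysates immunoblotted, 3CLPro normalized to actin.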

Data set [8] deals with Replicase polyprotein 1ab (Severe acute respiratory syndrome coronavirus 2) (UniProt P0DTD1). The data set is described as follows: Binding affinity to monomeric form of SARS-CoV-2 3CLPro assessed as change in chemical shift by NMR spectroscopy.
Data set [9] has the same target. The data set is described as follows: Binding affinity to dimeric form of SARS-CoV-2 3CLPro assessed as change in chemical shift by NMR spectroscopy. Put shortly: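 Solution NMR titration of dimeric 3CLPro with the ligand up to a 1:1 protein:ligand molar ratio, following loss of free-protein signals and appearance of adduct signals.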
For a further data set, the system named is HeLa. The data set is described as follows: Cytotoxicity against human HeLa cells assessed as cell viability upto 80 uM incubated for 72 hrs by MTT assay. Format: toxicity, cell-based. In short, it runs like this: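 HeLa cells exposed to compound for 72 h at a series of concentrations; viability read by MTT assay.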

The term IC50 denotes the concentration needed to halve the response being measured. Usually inhibition stands for the relative decrease from the control value, in per cent.

For `COC(=O)/C=C/[C@H](C[C@@H]1CCNC1=O)NC(=O)[C@H](CC(C)C)NC(=O)OCc1ccccc1`, in data set [1], the IC50 is 1.35 µM. Moreover, the result in data set [2] was Active.
As for `COC(=O)/C=C/[C@H](C[C@@H]1CCNC1=O)NC(=O)[C@H](Cc1ccccc1)NC(=O)[C@@H](NC(=O)CCC(=O)N1CCN(C(=O)C2CCN(c3cccc4c3C(=O)N(C3CCC(=O)NC3=O)C4=O)CC2)CC1)C(C)C` (stereo partly drawn), the IC50 in [1] was > 100 µM. Further, the values for the inhibition in data set [3] and in [4] were 0% and 64%, respectively.
For the compound `CC(C)C[C@H](NC(=O)OCc1ccccc1)C(=O)N[C@H](/C=C/C(=O)N1CCN(CC2CCN(c3cc4c(cc3F)C(=O)N(C3CCC(=O)NC3=O)C4=O)CC2)CC1)C[C@@H]1CCNC1=O` (stereo partly drawn), the result in data set [5], in data set [6], in data set [7], in data set [9] and in [2] was Active. In data set [1], this compound displayed an IC50 of 21.2 µM. The outcome in data set [8] was inactive. Besides, the Activity entry in the data set with HeLa is given as “Non-Toxic”.
